This sample holds only a part of the variants without activity.

B1: tRNA (parent)
chain: GUUCCGUUGGCGUAAUGGUAACGCGUCUCCCUCCUAAGGAGAAGACUGCGGGUUCGAGUCCCGUACGGAACG

In this series the parent is B1. Kind of series: yeast fitness relative to wild type (ratio to wild type); higher = fitter; tRNA-Arg(CCU), competitive growth, 37 C, YPD. In outline: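 Amplicons of the tRNA-Arg(CCU) gene were sequenced, 100-nucleotide paired-end, from the start population and from each end population of a pooled yeast competition. The competition, in six parallel replicates, lasted 24 hours in YPD at 37°C. Fitness relative to wild type was calculated from changes in genotype frequencies. Genotypes had to have ≥ 100 starting reads, and estimates < 0.5 were set to 0.5.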
For C30G C31G, the yeast fitness stood at 0.687.
Turning to C30G C31A, the yeast fitness worked out at 0.62.
Regarding C30A G50A G67A, the yeast fitness came to 0.543.
In the case of C30U C31G U35A it was 0.62; in that of C30U C34U A37U U59C C66U, 0.565.
As for C30G C55G A57C U59C, the figure is at most 0.5.
As for C30G C33U C66U, the figure is at most 0.5; as for C30G C34G C66U, at most 0.5; as for C30G A37U G38A A57C A65C, at most 0.5.
In the case of C30G G63C, the yeast fitness was at most 0.5.
In the case of C30G G63A it was 0.641.
As to C30U C31U C34A A70C, the yeast fitness is at most 0.5.
In the case of C30U C34U G44C it was at most 0.5.
As for C30G A37C G68A, the figure is at most 0.5; as for C30A G38A G44A, at most 0.5; as for C30G C31G C33G A37C, at most 0.5.
In the case of C30A C62A it was 0.589.
On to C30U A36C G52A C55G, for which the yeast fitness was at most 0.5.
As for C30U C31A G41A, the figure is at most 0.5; as for C30A C55G, 0.596.
As for C30A C55U, the figure is 0.686; as for C30U A37G G39A, 0.552; as for C30G C49A U54G A65G, at most 0.5.
In the case of C30U A40C A42C G68U it was at most 0.5; in that of C30G A69U, 0.669.
In the case of C30U G38A, the yeast fitness came out at 1.
As for C30G C60U C62G C66A, the figure is 0.695; as for C30U C46A C62U, 0.852.
As for C30G C33G, the figure is at most 0.5; as for C30G C33A, 0.563.
On to C30U A43U C61G A69C, for which the yeast fitness was at most 0.5.
As for C30G C31G C33G A37C G67C, the figure is at most 0.5.
In the case of C30G C34U C49G C55U it was at most 0.5.
As for C30A G44C, the figure is 0.795; as for C30G C46G U53C A57G A69U, at most 0.5; as for C30U A37C, 0.729.
In the case of C30U A37G, the yeast fitness came to 0.656.
In the case of C30G U35A G51C it was 0.628.
As for C30G A45C C61A G67C, the figure is at most 0.5.
As for C30G G58A, the figure is 0.678.
Take C30G A36G A57U A65U: the yeast fitness was 0.555.
C30G G44C G51C: the yeast fitness came out at 0.549.
In the case of C30A C61G it was 0.651; in that of C30A C61A, 0.721.
As to C30G C49A, the yeast fitness was at most 0.5.
In the case of C30G C49U it was 0.643.
Take C30U A36C: the yeast fitness came out at 0.566.
In the case of C30U A36G it was 0.927.
As for C30U A36U, the figure is 0.57; as for C30U C31U A36C, at most 0.5.
In the case of C30G U35C C66U it was at most 0.5; in that of C30G U64C, 0.626; in that of C30G A37U U47C C60A, 0.68.
For C30G G67C, the yeast fitness was 0.637.
In the case of C30G C66G it was 0.574.
In the case of C30G C66A it was at most 0.5; in that of C30G C66U, 0.606.
In the case of C30U C49G U54A it was at most 0.5; in that of C30U A45G G58A, 0.663; in that of C30G G52C G67A, at most 0.5.
C30G U47C G63A G67A: the yeast fitness was at most 0.5.
In the case of C30U C34U it was 0.715; in that of C30U C34A, 0.806.
With C30G C33U G56C, the yeast fitness was at most 0.5.
As for C30G C33G C60G A70U, the figure is at most 0.5; as for C30G C33G C60G A70G, 0.544; as for C30G G38C G56A, 0.959.
In the case of C30G G41A A45C it was at most 0.5.
Regarding C30G G41C A70U, the yeast fitness is at most 0.5.
As to C30U C55G A69C, the yeast fitness was at most 0.5.
As for C30G U35C, the figure is at most 0.5.
With C30G G48C G52A G67U, the yeast fitness was at most 0.5.
As for C30G A40G A45G G52C A57C C60U A70C, the figure is at most 0.5; as for C30A G39C, 0.656; as for C30A C49A C61U, at most 0.5.
For C30U A42C G67C A69U, the yeast fitness was at most 0.5.
Turning to C30G C34G A37G A45G, the yeast fitness is at most 0.5.
C30G C49U U64A: the yeast fitness is 0.702.
As for C30U C31U A45C C49U U53G, the figure is at most 0.5; as for C30G C33A G56C A65G, at most 0.5.
As for C30G U32C G50C U59C, the figure is at most 0.5.
In the case of C30G A42U G58C it was at most 0.5; in that of C30U A37C G38A, at most 0.5; in that of C30G G56A A57U, at most 0.5.
For C30U A37C C46U, the yeast fitness amounted to 0.666.
In the case of C30A C49U A69U it was 0.682; in that of C30A G51A G52A U53C G56A C61G, at most 0.5; in that of C30U C49A G52A C61G A70U, at most 0.5.
In the case of C30G C49A U53C C66G it was 0.513.
As for C30G C31U C46U, the figure is 0.609.
Regarding C30A U32A U35G G67A, the yeast fitness was at most 0.5.
In the case of C30G C46U it was 0.648.
In the case of C30G C46A, the yeast fitness stood at 0.587.
In the case of C30U C46G it was 0.874; in that of C30U C46U, 0.966; in that of C30U C46A, 0.982.
In the case of C30U A43G it was 0.647.
As for C30G A37C A42G A57U, the figure is 1.01; as for C30U C31U G41C, 0.526.
In the case of C30A G63A, the yeast fitness is 0.83.
In the case of C30A U59G A69G it was 0.599; in that of C30G A37G C61U, at most 0.5.
Take C30G A45C: the yeast fitness amounted to 0.669.
As for C30G A43G C49G, the figure is 0.544.
In the case of C30A C61U C62A A70G it was at most 0.5; in that of C30U C46U C60A, at most 0.5; in that of C30G A45G U47C, at most 0.5.
Consider C30U A40C, for which the yeast fitness was 0.792.
As for C30U A40G, the figure is 0.914; as for C30U A40U, 0.965; as for C30G C34A A57U C61G, at most 0.5.
As for C30G A42C G56A, the figure is at most 0.5; as for C30G A36G U53A G68A, at most 0.5.
In the case of C30A G52A A57U it was at most 0.5; in that of C30A C46U, 0.939; in that of C30U A37G A70C, 0.59.
C30G A43U G48C C55A G63A: the yeast fitness was at most 0.5.
In the case of C30A G58C G63A it was at most 0.5; in that of C30G U32C G50C, at most 0.5; in that of C30U G38A A69U, 0.781.
For the variant C30U A57G A65U, the yeast fitness was 0.667.
As for C30A G56U A65G C66U, the figure is at most 0.5; as for C30G A40C C55G, 0.624.
As for C30U C46A G50A, the figure is 0.632.
With C30G A37G, the yeast fitness came out at 0.513.
In the case of C30G A37C it was 0.673; in that of C30G A37U, 0.615; in that of C30A U59C, 0.863.
In the case of C30U C33A G56C A70C it was at most 0.5.
Turning to C30G C34G A40C C66A A69C, the yeast fitness turned out to be 0.527.
C30G A40G: the yeast fitness came to 0.605.
As for C30G A40C, the figure is 0.595.
Consider C30A U54A A69C, for which the yeast fitness turned out to be 0.539.
As for C30U A40U C49A G56A A57U, the figure is at most 0.5.
For the variant C30G U59C A65U, the yeast fitness turned out to be 0.528.
As for C30G C31G U32A C33U, the figure is 0.554; as for C30U A37U G52A C61G, at most 0.5.
In the case of C30A G52C A69C it was at most 0.5.
In the case of C30U C46A G63A it was 0.825; in that of C30U C62U, 0.868.
Turning to C30A G48A, the yeast fitness is 1.06.
In the case of C30G U53C it was 0.632; in that of C30G C31A U47G G58C, at most 0.5.
As for C30G C34U C49G, the figure is 0.615; as for C30A G41C A69C, 0.598; as for C30U A42G G52C, at most 0.5.
C30U C46A C61A G68A: the yeast fitness was at most 0.5.
As for C30G C49A G68A, the figure is at most 0.5; as for C30U A65U, 0.876; as for C30U A65G, 0.932.
As for C30A C60G, the figure is 0.635; as for C30A C60U, 0.727; as for C30A U54C, 0.811.
As for C30U C49U, the figure is 0.862; as for C30U C31G A36C U54A, 0.674.
Take C30A G68A A69C: the yeast fitness was determined as 0.629.
In the case of C30U A36G G44A C61G, the yeast fitness is at most 0.5.
As for C30U C61A, the figure is 0.648.
In the case of C30A C49G it was 0.798; in that of C30A C49U, 0.898; in that of C30A U32C, 0.892.
In the case of C30A U32G it was 0.624; in that of C30U A36C A69U, at most 0.5; in that of C30G C31U U59A, 0.563.
As for C30U C33U A57G C60A, the yeast fitness was at most 0.5.
As for C30U C31A U54G, the figure is 0.549; as for C30U A57C, 0.586.
